The nature of data set [1]: Toxicity in human skin fibroblasts assessed as reduction in cell number after 48 hrs by Hoechst 33342 staining based assay. The data set is classed as tissue-based, Fibroblast. In short, it runs like this:
(§1)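 4000 cells per well. Cells exposed 24 h after seeding to 6 concentrations ([…]) for 48 h. They were then fixed in cold 90% ethanol/5% acetic acid for 20 min and nuclei stained with Hoechst 33342. Plates imaged on a high-content reader. IC₅₀ calculated; normal diploid skin fibroblasts served as control cells.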

Data set [2] is described as follows: Toxicity in human MCF7 cells assessed as reduction in cell number after 48 hrs by Hoechst 33342 staining based assay. In short, it runs like this:
as §1

In data set [3] the target is Small conductance calcium-activated potassium channel protein 3 (Homo sapiens) (UniProt Q9UGI6). The data set can be described thus: Inhibition of SK3 (unknown origin) expressed in HEK293 cells assessed as reduction in channel current at 10 uM with 0 mV holding potential by patch clamp electrophysiological method. The format is cell-based. In short, it runs like this:
(§2)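 Patch clamp on HEK-293 cells stably expressing SK3 (lentiviral). Compound added acutely; DMSO/methanol was the vehicle, and runs with or without apamin. Ramp from −80 to +80 mV, holding at 0 mV, 500 ms ramps at 4 s intervals. Current analyzed at 0 mV to minimize chloride currents, followed as a time course. Pipette solution adjusted to pH 7.2 with KOH.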
(In general: In patch-clamp work, channel activity is measured electrically.)

In data set [4] the test system is MDA-MB-435. The data set can be described thus: Antimetastatic activity against human MDA-MB-435 cells harboring shRNA assessed as reduction in cell migration at 3 uM after 24 hrs by […] relative to control. The format is functional. Further details: scale not given: the % may be the effect or the level left.
Data set [5] in a line: Toxicity in human MDA-MB-231 cells assessed as reduction in cell number after 48 hrs by Hoechst 33342 staining based assay. In short, it runs like this:
as §1

Data set [6] is described as follows: Toxicity in human Caco-2 cells assessed as reduction in cell number after 48 hrs by Hoechst 33342 staining based assay. The method in brief: as §1
Data set [7] has as its target Small conductance calcium-activated potassium channel protein 3 (Homo sapiens) (UniProt Q9UGI6). The data set can be described thus: Inhibition of SK3 in human MDA-MB-435 cells harboring SK3 shRNA assessed as reduction in Ca2+ influx at 1 uM measured after 1 hr by Fura2-AM dye based fluorescence assay. The format is cell-based. In short, it runs like this:
(§3)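 Constitutive Ca²⁺ entry in MDA-MB-435s shRD or shSK3 cells, measured 48 h after transfection with 30 nM siOrai1 or siCTL. Cells were treated 1 h with compound and loaded with Fura2-AM for 45 min at 37 °C. They were then resuspended in Ca²⁺-free solution for 20 s before 2 mM CaCl₂ was added. Emission read at 510 nm with 340/380 nm excitation. Steady-state signal normalized to control. Three experiments in triplicate.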

The target is the same in data set [8]. The data set can be described thus: Inhibition of SK3 (unknown origin) expressed in HEK293 cells assessed as reduction in channel current at 10 uM with 0 mV holding potential in presence of -apamin by patch clamp electrophysiological method. The format is cell-based. The method in brief: as §2
Data set [9] concerns MDA-MB-435. The data set can be described thus: Toxicity in human MDA-MB-435 cells assessed as mortality at 10 uM measured after 24 hrs by MTT assay relative to control. The format is cell-based. The conditions noted are these: mda-mb-435, 24 h. In short, it runs like this: (§4)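 MTT viability assay: about 4 × 10⁴ MDA-MB-435s cells seeded in triplicate with the molecules (tested series 100 nM, 300 nM, 1 µM, 3 µM, 10 µM) and kept 24 h at 37 °C. Medium was then removed and cells incubated 45 min at 37 °C with tetrazolium salt, which viable cells reduce to formazan. Results given as % mortality.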
A general note: Formazan colour is commonly taken as a measure of viable cells.

For data set [10], the system named is MDA-MB-435. The data set can be described thus: Toxicity in human MDA-MB-435 cells assessed as mortality at 1 uM measured after 24 hrs by MTT assay relative to control. The data set is classed as cell-based. The conditions noted are these: mda-mb-435, 24 h. In short, it runs like this: as §4
Data set [11] is described as follows: Toxicity in human HCT-116 cells assessed as reduction in cell number after 48 hrs by Hoechst 33342 staining based assay. The method in brief: as §1
The test system of data set [12] is MDA-MB-435. The data set can be described thus: Inhibition of SK3/Orai1 in human MDA-MB-435 cells harboring SK3 shRNA assessed as reduction in Ca2+ influx at 1 uM measured after 1 hr by Fura2-AM dye based fluorescence assay. The format is cell-based. The method in brief: as §3
Data set [13] is described as follows: Toxicity in human Huh-7 cells assessed as reduction in cell number after 48 hrs by Hoechst 33342 staining based assay. In short, it runs like this:
as §1

Data set [14] concerns the target Small conductance calcium-activated potassium channel protein 3 (Homo sapiens) (UniProt Q9UGI6). The experiment in a line: Inhibition of SK3 (unknown origin) expressed in HEK293 cells assessed as reduction in channel current at 10 uM with 0 mV holding potential measured within 100 secs by patch clamp electrophysiological method relative to control. The format is cell-based. The conditions noted are these: time 100.0 sec. In short, it runs like this: as §2

For data set [15], the system named is MDA-MB-435. The data set can be described thus: Effect on calcium influx in human MDA-MB-435 cells harboring siRNA and siCTL at 1 uM measured after 1 hr by Fura2-AM dye based fluorescence assay. The data set is classed as functional, cell-based. The method in brief:
as §3

For data set [16], the system named is MDA-MB-435. The experiment in a line: Antimetastatic activity against human MDA-MB-435 cells assessed as reduction in cell migration at 1 uM after 24 hrs by […] relative to control. The format is functional. Also on record: scale not given: the % may be the effect or the level left.
Data set [17] in a line: Toxicity in human NCI-H727 cells assessed as reduction in cell number after 48 hrs by Hoechst 33342 staining based assay. The method in brief:
as §1

Data set [18] in a line: Toxicity in human PC-3 cells assessed as reduction in cell number after 48 hrs by Hoechst 33342 staining based assay. The method in brief: as §1
Data set [19] has as its system MDA-MB-435. The data set can be described thus: Antimetastatic activity against human MDA-MB-435 cells harboring shRNA assessed as reduction in cell migration at 0.3 to 3 uM after 24 hrs by […]. The format is functional, cell-based. As to conditions: dose 0.3-3 µM.
Data set [20] deals with MDA-MB-435. The data set can be described thus: Effect on calcium influx in human MDA-MB-435 cells harboring siRNA and siOrai1 at 1 uM measured after 1 hr by Fura2-AM dye based fluorescence assay. The data set is classed as functional, cell-based. The method in brief:
as §3

The test system of data set [21] is MDA-MB-435. The experiment in a line: Antimetastatic activity against human MDA-MB-435 cells harboring SK3 shRNA assessed as reduction in cell migration after 24 hrs by […]. The data set is classed as functional, cell-based.

Calls of active or inactive are those of the source. The rule behind the calls is not given here.

In general, IC50 refers to the midpoint of a concentration-inhibition curve. The inhibition is how much of the control response was suppressed. Broadly, the mortality is the share of the test organisms that died.

Chain of Small conductance calcium-activated potassium channel protein 3 (Homo sapiens) (Q9UGI6 whole entry): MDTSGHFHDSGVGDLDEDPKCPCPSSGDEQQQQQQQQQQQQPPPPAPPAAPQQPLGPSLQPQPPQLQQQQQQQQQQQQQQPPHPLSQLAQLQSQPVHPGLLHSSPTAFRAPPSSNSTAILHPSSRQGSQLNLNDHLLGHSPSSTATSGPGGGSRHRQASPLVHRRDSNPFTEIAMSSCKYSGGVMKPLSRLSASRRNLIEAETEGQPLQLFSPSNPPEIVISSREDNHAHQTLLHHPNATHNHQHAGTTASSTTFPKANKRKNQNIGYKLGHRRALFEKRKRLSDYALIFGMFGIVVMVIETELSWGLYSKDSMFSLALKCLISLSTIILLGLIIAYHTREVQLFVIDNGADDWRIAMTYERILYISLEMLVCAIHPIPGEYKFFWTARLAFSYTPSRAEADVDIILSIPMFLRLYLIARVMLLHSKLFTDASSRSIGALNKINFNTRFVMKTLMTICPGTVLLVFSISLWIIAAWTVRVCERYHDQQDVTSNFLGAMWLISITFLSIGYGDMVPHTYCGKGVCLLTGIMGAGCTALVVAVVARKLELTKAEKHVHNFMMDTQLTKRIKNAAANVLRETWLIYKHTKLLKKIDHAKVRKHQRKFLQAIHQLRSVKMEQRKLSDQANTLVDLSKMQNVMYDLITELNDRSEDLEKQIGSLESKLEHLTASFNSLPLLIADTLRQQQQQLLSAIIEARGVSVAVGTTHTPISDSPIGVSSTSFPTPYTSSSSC

`CCCCCCCC/C=C\CCCCCCC[C@H](C[C@@H]1C=CCCN1C)OC(C)=O`: the IC50 at 48 h in [1] turned out to be 13 µM; in data set [2] it was 15 µM; in [5], 10 µM; in data set [6], 9 µM; in data set [11], 9 µM; in data set [13], 10 µM. Also, the figures for the IC50 at 48 h in [17] and in data set [18] were 19 µM and 8 µM, respectively. Further, the figures for the inhibition in data set [3] and in data set [14] were 70% and 50%, respectively. For the same molecule, the values for the Activity result in the data set with MDA-MB-435 [4], with MDA-MB-435 [16] and with MDA-MB-435 [21] were “<=40%”, 40% and “Dose-dependent effect”, respectively. For the same molecule, the inhibition result in data set [7] was “inactive”. The inhibition entry (in data set [8]; in the data set with MDA-MB-435 [12]) was “Active” in each case. Besides, the values for the mortality in the data set with MDA-MB-435 [9] and with MDA-MB-435 [10] were 70% and 0%, respectively. Also, the result in the data set on MDA-MB-435 [15], in the data set with MDA-MB-435 [19] and in the data set with MDA-MB-435 [20] was inactive.

The values are drawn from ChEMBL document CHEMBL4715835, “Lipidic synthetic alkaloids as SK3 channel modulators. Synthesis and biological evaluation of 2-substituted tetrahydropyridine derivatives with potential anti-metastatic activity” (Eur J Med Chem, 2020).
